Laboratory results: ChEMBL document CHEMBL1165858, “Synthesis and biological evaluation of beta-chloro vinyl chalcones as inhibitors of TNF-alpha and IL-6 with antimicrobial activity” (Eur J Med Chem, 2010)
Values after ≈ are worked out from the molar mass of the structure shown. Active and inactive are the calls of the source. The calls are words filed in the database; no cut-off is given here.

Assays:
THP-1 [1] = experiment: Antiinflammatory activity in human THP1 cells assessed as inhibition of LPS-induced TNFalpha secretion at 10 uM treated 30 mins before LPS challenge measured after 24 hrs by ELISA relative to control; type: functional
In short: (§1)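 THP-1 cells were grown in RPMI 1640 with 10% FBS and penicillin/streptomycin, then differentiated with PMA. Compound or vehicle (0.5% DMSO) was added for 30 min at 37 °C, followed by LPS (E. coli 0127:B8, final 1 µg/mL). After 24 h at 37 °C in 5% CO2, TNF-α and IL-6 in the supernatants were quantified by ELISA. Values are the mean of n = 2.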

Aspergillus fumigatus = experiment: Antibacterial activity against Aspergillus fumigatus NCIM 902 after 72 hrs by disc diffusion method; type: functional; settings: for MIC: Aspergillus fumigatus, NCIM 902, 72 h
In short: (§2)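 Agar disc diffusion against fungi. Fungi were maintained on potato dextrose agar at (25 ± 2) °C for five days before use. Compounds were dissolved in DMSO (10 mg/mL initial solutions) and loaded on discs placed on freshly seeded plates alongside a solvent control disc. Plates were held at 4 °C for 24 h for diffusion, then incubated at 37 ± 5 °C for 72 h. Zones of inhibition (mm) and MICs were recorded.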

Proteus vulgaris [2] = experiment: Antibacterial activity against Proteus vulgaris NCIM 2813 at > 100 […] after 24 hrs by disc diffusion method; type: functional, organism-based
Penicillium chrysogenum = experiment: Antibacterial activity against Penicillium chrysogenum NCIM 707 after 72 hrs by disc diffusion method; type: functional; settings: for MIC: Penicillium chrysogenum, NCIM 707, 72 h; in short: as §2
Bacillus subtilis [3] = experiment: Antibacterial activity against Bacillus subtilis NCIM 2546 at > 100 […] after 24 hrs by disc diffusion method; type: functional, organism-based
THP-1 [4] = experiment: Antiinflammatory activity in human THP1 cells assessed as inhibition of LPS-induced IL-6 secretion at 10 uM treated 30 mins before LPS challenge measured after 24 hrs by ELISA relative to control; type: functional; in short: as §1
[5] = Cytotoxicity against […] at 10 uM; type: cell-based
Candida albicans = experiment: Antibacterial activity against Candida albicans NCIM 3100 after 72 hrs by disc diffusion method; type: functional; in short: as §2
Klebsiella pneumoniae [6] = experiment: Antibacterial activity against Klebsiella pneumoniae NCIM 5082 at > 100 […] after 24 hrs by disc diffusion method; type: functional, organism-based
Staphylococcus aureus [7] = experiment: Antibacterial activity against Staphylococcus aureus NCIM 2120 at > 100 […] after 24 hrs by disc diffusion method; type: functional, organism-based
Escherichia coli [8] = experiment: Antibacterial activity against Escherichia coli NCIM 2065 at > 100 […] after 24 hrs by disc diffusion method; type: functional, organism-based
Trichoderma viride = experiment: Antibacterial activity against Trichoderma viride TT after 72 hrs by disc diffusion method; type: functional; settings: for MIC: Trichoderma viride, TT, 72 h; in short: as §2
Aspergillus niger = experiment: Antibacterial activity against Aspergillus niger NCIM 545 after 72 hrs by disc diffusion method; type: functional; settings: for MIC: Aspergillus niger, NCIM 545, 72 h; in short: as §2
Proteus vulgaris [9] = experiment: Antibacterial activity against Proteus vulgaris NCIM 2813 after 24 hrs by disc diffusion method; type: functional; settings: for MIC: Proteus vulgaris, NCIM 2813, 24 h
In short: (§3)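 Paper disc diffusion (6.25 mm Whatman no.1 discs, dry-heat sterilized at 140 °C for 1 h) loaded with compounds at different concentrations in DMSO. Discs were placed in triplicate on nutrient agar seeded with fresh bacterial culture and incubated at 37 °C for 24 h, with solvent and growth controls. Zones of inhibition (mm) and MIC, the concentration completely inhibiting growth, were recorded.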

Staphylococcus aureus [10] = experiment: Antibacterial activity against Staphylococcus aureus NCIM 2120 after 24 hrs by disc diffusion method; type: functional; settings: for MIC: Staphylococcus aureus, NCIM 2120, 24 h; in short: as §3
Escherichia coli [11] = experiment: Antibacterial activity against Escherichia coli NCIM 2065 after 24 hrs by disc diffusion method; type: functional; settings: for MIC: Escherichia coli, NCIM 2065, 24 h; in short: as §3
Klebsiella pneumoniae [12] = experiment: Antibacterial activity against Klebsiella pneumoniae NCIM 5082 after 24 hrs by disc diffusion method; type: functional; settings: for MIC: Klebsiella pneumoniae, NCIM 5082, 24 h; in short: as §3
Bacillus subtilis [13] = experiment: Antibacterial activity against Bacillus subtilis NCIM 2546 after 24 hrs by disc diffusion method; type: functional; settings: for MIC: Bacillus subtilis, NCIM 2546, 24 h; in short: as §3

In the case of COc1cc(OC)cc(/C(Cl)=C/C=C/C(=O)c2c(O)cc(OC)cc2OC)c1, the inhibition at 10 µM (THP-1 [1]) is reported as 13%, the “inhibition zone (IZ)” value (Aspergillus fumigatus) is reported as 14 mm and the MIC (Aspergillus fumigatus) is reported as 50 µg/mL (≈ 124 µM). For the same compound, the MIC (Proteus vulgaris [2]) was “inactive”, the “inhibition zone (IZ)” value (Penicillium chrysogenum) was 15 mm and the MIC (Penicillium chrysogenum) was 50 µg/mL (≈ 124 µM). The MIC (Bacillus subtilis [3]) was “inactive”, the inhibition at 10 µM (THP-1 [4]) was 45% and the Activity [5] was “Non-toxic”. For the same compound, the “inhibition zone (IZ)” value (Candida albicans) was 12 mm, the MIC (Klebsiella pneumoniae [6]) was “inactive” and the MIC (Staphylococcus aureus [7]) was “inactive”. The MIC (Escherichia coli [8]) was “inactive”, the “inhibition zone (IZ)” value (Trichoderma viride) was 14 mm and the MIC (Trichoderma viride) was 50 µg/mL (≈ 124 µM). For the same compound, the “inhibition zone (IZ)” value (Aspergillus niger) was 16 mm and the MIC (Aspergillus niger) was 50 µg/mL (≈ 124 µM).
With CC1(C)S[C@@H]2[C@H](NC(=O)Cc3ccccc3)C(=O)N2[C@H]1C(=O)O [PENICILLIN G] the “inhibition zone (IZ)” value (Proteus vulgaris [9]) was 22 mm, the MIC (Proteus vulgaris [9]) was 25 µg/mL (≈ 74.8 µM) and the “inhibition zone (IZ)” value (Staphylococcus aureus [10]) was 20 mm. For the same compound, the MIC (Staphylococcus aureus [10]) was 25 µg/mL (≈ 74.8 µM), the “inhibition zone (IZ)” value (Escherichia coli [11]) was 18 mm and the MIC (Escherichia coli [11]) was 25 µg/mL (≈ 74.8 µM). The Activity [5] was “Non-toxic”, the “inhibition zone (IZ)” value (Klebsiella pneumoniae [12]) was 21 mm and the MIC (Klebsiella pneumoniae [12]) was 25 µg/mL (≈ 74.8 µM). For the same compound, the “inhibition zone (IZ)” value (Bacillus subtilis [13]) was 22 mm and the MIC (Bacillus subtilis [13]) was 25 µg/mL (≈ 74.8 µM).
In the case of COc1cc(O)c(C(=O)/C=C/C=C(\Cl)c2ccc(F)cc2)c(OC)c1, the “inhibition zone (IZ)” value (Proteus vulgaris [9]) is reported as 18 mm, the MIC (Proteus vulgaris [9]) is reported as 25 µg/mL (≈ 68.9 µM) and the inhibition at 10 µM (THP-1 [1]) is reported as 16%. The “inhibition zone (IZ)” value (Staphylococcus aureus [10]) was 14 mm, the MIC (Staphylococcus aureus [10]) was 50 µg/mL (≈ 138 µM) and the “inhibition zone (IZ)” value (Aspergillus fumigatus) was 14 mm. For the same compound, the MIC (Aspergillus fumigatus) was 50 µg/mL (≈ 138 µM), the “inhibition zone (IZ)” value (Escherichia coli [11]) was 16 mm and the MIC (Escherichia coli [11]) was 50 µg/mL (≈ 138 µM). The “inhibition zone (IZ)” value (Penicillium chrysogenum) was 14 mm, the MIC (Penicillium chrysogenum) was 50 µg/mL (≈ 138 µM) and the inhibition at 10 µM (THP-1 [4]) was 83%. For the same compound, the Activity [5] was “Non-toxic”, the “inhibition zone (IZ)” value (Candida albicans) was 10 mm and the “inhibition zone (IZ)” value (Klebsiella pneumoniae [12]) was 14 mm. The MIC (Klebsiella pneumoniae [12]) was 50 µg/mL (≈ 138 µM), the “inhibition zone (IZ)” value (Bacillus subtilis [13]) was 22 mm and the MIC (Bacillus subtilis [13]) was 25 µg/mL (≈ 68.9 µM). The “inhibition zone (IZ)” value (Trichoderma viride) was 16 mm, the MIC (Trichoderma viride) was 50 µg/mL (≈ 138 µM) and the “inhibition zone (IZ)” value (Aspergillus niger) was 17 mm. It also gave an MIC (Aspergillus niger) of 25 µg/mL (≈ 68.9 µM).
In the case of COc1cccc(/C(Cl)=C/C=C/C(=O)c2c(O)cc(OC)cc2OC)c1, the inhibition at 10 µM (THP-1 [1]) is reported as 11%, the “inhibition zone (IZ)” value (Staphylococcus aureus [10]) is reported as 15 mm and the MIC (Staphylococcus aureus [10]) is reported as 50 µg/mL (≈ 133 µM). For the same compound, the “inhibition zone (IZ)” value (Aspergillus fumigatus) was 16 mm, the MIC (Aspergillus fumigatus) was 50 µg/mL (≈ 133 µM) and the “inhibition zone (IZ)” value (Escherichia coli [11]) was 10 mm. For the same compound, the “inhibition zone (IZ)” value (Penicillium chrysogenum) was 17 mm, the MIC (Penicillium chrysogenum) was 25 µg/mL (≈ 66.7 µM) and the inhibition at 10 µM (THP-1 [4]) was 39%. The Activity [5] was “Non-toxic”, the “inhibition zone (IZ)” value (Candida albicans) was 13 mm and the “inhibition zone (IZ)” value (Klebsiella pneumoniae [12]) was 14 mm. For the same compound, the MIC (Klebsiella pneumoniae [12]) was 50 µg/mL (≈ 133 µM), the “inhibition zone (IZ)” value (Trichoderma viride) was 16 mm and the MIC (Trichoderma viride) was 50 µg/mL (≈ 133 µM). For the same compound, the “inhibition zone (IZ)” value (Aspergillus niger) was 16 mm and the MIC (Aspergillus niger) was 50 µg/mL (≈ 133 µM).
For C[C@@H]1C[C@H]2[C@@H]3CCC4=CC(=O)C=C[C@]4(C)[C@@]3(F)[C@@H](O)C[C@]2(C)[C@@]1(O)C(=O)CO [DEXAMETHASONE], the inhibition at 10 µM (THP-1 [1]) was 69%, the inhibition at 10 µM (THP-1 [4]) was 90% and the Activity [5] was “Non-toxic”.
With OC(Cn1cncn1)(Cn1cncn1)c1ccc(F)cc1F [FLUCONAZOLE] the “inhibition zone (IZ)” value (Aspergillus fumigatus) was 20 mm, the MIC (Aspergillus fumigatus) was 25 µg/mL (≈ 81.6 µM) and the “inhibition zone (IZ)” value (Penicillium chrysogenum) was 22 mm. The MIC (Penicillium chrysogenum) was 25 µg/mL (≈ 81.6 µM), the “inhibition zone (IZ)” value (Candida albicans) was 18 mm and the MIC (Candida albicans; Candida albicans, NCIM 3100, 72 h) was 25 µg/mL (≈ 81.6 µM). The “inhibition zone (IZ)” value (Trichoderma viride) was 22 mm, the MIC (Trichoderma viride) was 25 µg/mL (≈ 81.6 µM) and the “inhibition zone (IZ)” value (Aspergillus niger) was 20 mm. The MIC (Aspergillus niger) was 25 µg/mL (≈ 81.6 µM).
With COc1cc(O)c(C(=O)/C=C/C=C(\Cl)c2ccc(Cl)cc2)c(OC)c1 the “inhibition zone (IZ)” value (Proteus vulgaris [9]) was 15 mm, the MIC (Proteus vulgaris [9]) was 50 µg/mL (≈ 132 µM) and the inhibition at 10 µM (THP-1 [1]) was 13%. For the same compound, the “inhibition zone (IZ)” value (Staphylococcus aureus [10]) was 18 mm, the MIC (Staphylococcus aureus [10]) was 25 µg/mL (≈ 65.9 µM) and the “inhibition zone (IZ)” value (Aspergillus fumigatus) was 17 mm. For the same compound, the MIC (Aspergillus fumigatus) was 25 µg/mL (≈ 65.9 µM), the “inhibition zone (IZ)” value (Escherichia coli [11]) was 15 mm and the MIC (Escherichia coli [11]) was 50 µg/mL (≈ 132 µM). For the same compound, the “inhibition zone (IZ)” value (Penicillium chrysogenum) was 12 mm, the inhibition at 10 µM (THP-1 [4]) was 74% and the Activity [5] was “Non-toxic”. For the same compound, the “inhibition zone (IZ)” value (Candida albicans) was 12 mm, the “inhibition zone (IZ)” value (Klebsiella pneumoniae [12]) was 18 mm and the MIC (Klebsiella pneumoniae [12]) was 25 µg/mL (≈ 65.9 µM). For the same compound, the “inhibition zone (IZ)” value (Bacillus subtilis [13]) was 20 mm, the MIC (Bacillus subtilis [13]) was 25 µg/mL (≈ 65.9 µM) and the “inhibition zone (IZ)” value (Trichoderma viride) was 15 mm. The MIC (Trichoderma viride) was 50 µg/mL (≈ 132 µM), the “inhibition zone (IZ)” value (Aspergillus niger) was 16 mm and the MIC (Aspergillus niger) was 50 µg/mL (≈ 132 µM).
